From ChEMBL document CHEMBL1141667, “Synthesis and antimicrobial activities of 7-O-modified genistein derivatives” (2008)
In brackets after ≈: the same amount, converted by molar mass.

Experiments:
Assay type in all cases: functional
Escherichia coli = assay: Antibacterial activity against Escherichia coli after 24 hrs by MTT assay
How it was run: (§1)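 Broth microdilution MIC in MH medium. Compounds from a 50 mg/mL DMSO stock were serially diluted in medium. Inoculum was about 10⁵ cfu/mL, each concentration in triplicate, incubated at 37 °C for 24 h. MIC was read visually, then confirmed by adding PBS with 2 mg/mL MTT and incubating 4–5 h at room temperature. A compound-free medium control checked for any MTT effect on growth.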

Staphylococcus aureus = assay: Antibacterial activity against Staphylococcus aureus after 24 hrs by MTT assay; how it was run: as §1
Candida albicans = assay: Antifungal activity against Candida albicans after 48 hrs by MTT assay
How it was run: (§2)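 Antifungal MIC by microdilution in RPMI-1640 medium. Compounds came from a 50 mg/mL DMSO stock and were serially diluted. Inoculum was about 10⁵ cfu/mL, with triplicate wells per concentration, incubated at 37 °C for 48 h. MIC was judged visually, followed by PBS containing 2 mg/mL MTT for 4–5 h at room temperature for the colorimetric read. A compound-free control tested MTT interference.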

Pseudomonas fluorescens = assay: Antibacterial activity against Pseudomonas fluorescens after 24 hrs by MTT assay; how it was run: as §1
Trichophyton rubrum = assay: Antifungal activity against Trichophyton rubrum after 48 hrs by MTT assay; how it was run: as §2
Aspergillus niger = assay: Antifungal activity against Aspergillus niger after 48 hrs by MTT assay; how it was run: as §2
Bacillus subtilis = assay: Antibacterial activity against Bacillus subtilis after 24 hrs by MTT assay; how it was run: as §1

SMILES | MIC (Escherichia coli) [µg/mL] | MIC (Staphylococcus aureus) [µg/mL] | MIC (Candida albicans) [µg/mL] | MIC (Pseudomonas fluorescens) [µg/mL] | MIC (Trichophyton rubrum) [µg/mL] | MIC (Aspergillus niger) [µg/mL] | MIC (Bacillus subtilis) [µg/mL]
O=c1c(-c2ccc(O)cc2)coc2cc(OCCCBr)cc(O)c12 | > 50 | > 50 | > 50 | > 50 | > 50 | > 50 | > 50
CCCN(CCC)CCCCOc1cc(O)c2c(=O)c(-c3ccc(O)cc3)coc2c1 | > 50 | 10.5 (≈ 24.7 µM) | > 50 | 19.5 (≈ 45.8 µM) | > 50 | > 50 | 19.5 (≈ 45.8 µM)
O=c1c(-c2ccc(O)cc2)coc2cc(OCCCCBr)cc(O)c12 | > 50 | > 50 | > 50 | > 50 | > 50 | > 50 | > 50
O=c1c(-c2ccc(O)cc2)coc2cc(OCCN3CCCCC3)cc(O)c12 | > 50 | > 50 | > 50 | > 50 | > 50 | > 50 | > 50
O=c1c(-c2ccc(O)cc2)coc2cc(OCCN3CCOCC3)cc(O)c12 | > 50 | > 50 | > 50 | > 50 | > 50 | > 50 | > 50
O=c1c(-c2ccc(O)cc2)coc2cc(OCCCN3CCCCC3)cc(O)c12 | > 50 | > 50 | > 50 | > 50 | > 50 | > 50 | > 50
CN1CCN(CCCOc2cc(O)c3c(=O)c(-c4ccc(O)cc4)coc3c2)CC1 | > 50 | > 50 | > 50 | > 50 | > 50 | > 50 | 43 (≈ 105 µM)
O=c1c(-c2ccc(O)cc2)coc2cc(OCCCN3CCOCC3)cc(O)c12 | > 50 | > 50 | > 50 | > 50 | > 50 | > 50 | > 50
O=c1c(-c2ccc(O)cc2)coc2cc(OCCCN3CCNCC3)cc(O)c12 | > 50 | 40 (≈ 101 µM) | > 50 | > 50 | > 50 | > 50 | > 50
CCCN(CCC)CCCOc1cc(O)c2c(=O)c(-c3ccc(O)cc3)coc2c1 | > 50 | 15.3 (≈ 37.2 µM) | > 50 | 45 (≈ 109 µM) | > 50 | > 50 | 32 (≈ 77.8 µM)
CN1CCN(CCCCOc2cc(O)c3c(=O)c(-c4ccc(O)cc4)coc3c2)CC1 | > 50 | 27.2 (≈ 64.1 µM) | > 50 | 37.4 (≈ 88.1 µM) | > 50 | > 50 | 30.3 (≈ 71.4 µM)
O=c1c(-c2ccc(O)cc2)coc2cc(OCCBr)cc(O)c12 | > 50 | > 50 | > 50 | > 50 | > 50 | > 50 | > 50
CCCN(CCC)CCOc1cc(O)c2c(=O)c(-c3ccc(O)cc3)coc2c1 | > 50 | 41.2 (≈ 104 µM) | > 50 | 47.5 (≈ 120 µM) | > 50 | > 50 | > 50
CN1CCN(CCOc2cc(O)c3c(=O)c(-c4ccc(O)cc4)coc3c2)CC1 | > 50 | 35.5 (≈ 89.5 µM) | > 50 | > 50 | > 50 | > 50 | > 50
O=c1c(-c2ccc(O)cc2)coc2cc(OCCn3ccnc3)cc(O)c12 | > 50 | > 50 | > 50 | > 50 | > 50 | > 50 | > 50
O=c1c(-c2ccc(O)cc2)coc2cc(OCCn3cnc4ccccc43)cc(O)c12 | > 50 | > 50 | > 50 | > 50 | > 50 | > 50 | > 50
O=c1c(-c2ccc(O)cc2)coc2cc(OCCCCN3CCNCC3)cc(O)c12 | > 50 | 20.1 (≈ 49 µM) | > 50 | 37.5 (≈ 91.4 µM) | > 50 | > 50 | 15.5 (≈ 37.8 µM)
O=c1c(-c2ccc(O)cc2)coc2cc(OCCCNCc3ccco3)cc(O)c12 | > 50 | 3.4 (≈ 8.35 µM) | > 50 | 10.5 (≈ 25.8 µM) | > 50 | 45.5 (≈ 112 µM) | 12.5 (≈ 30.7 µM)
O=c1c(-c2ccc(O)cc2)coc2cc(OCCNCc3ccco3)cc(O)c12 | > 50 | > 50 | > 50 | > 50 | > 50 | > 50 | > 50
O=c1c(-c2ccc(O)cc2)coc2cc(OCCN3CCCC3)cc(O)c12 | > 50 | 49.6 (≈ 135 µM) | > 50 | 28.5 (≈ 77.6 µM) | > 50 | 39.8 (≈ 108 µM) | > 50
O=c1c(-c2ccc(O)cc2)coc2cc(OCCN3CCNCC3)cc(O)c12 | > 50 | 17.5 (≈ 45.8 µM) | > 50 | 23.5 (≈ 61.5 µM) | > 50 | > 50 | 47.5 (≈ 124 µM)
O=c1c(-c2ccc(O)cc2)coc2cc(OCCCCN3CCCC3)cc(O)c12 | > 50 | 23.7 (≈ 59.9 µM) | > 50 | 23.1 (≈ 58.4 µM) | 48.5 (≈ 123 µM) | > 50 | 38.5 (≈ 97.4 µM)
CCCCN(CCCC)CCOc1cc(O)c2c(=O)c(-c3ccc(O)cc3)coc2c1 | > 50 | 32.8 (≈ 77.1 µM) | > 50 | 37 (≈ 87 µM) | > 50 | 41.6 (≈ 97.8 µM) | 30 (≈ 70.5 µM)
O=c1c(-c2ccc(O)cc2)coc2cc(OCCCN3CCCC3)cc(O)c12 | > 50 | 18.5 (≈ 48.5 µM) | 20.5 (≈ 53.7 µM) | 20.5 (≈ 53.7 µM) | 21.5 (≈ 56.4 µM) | 23.5 (≈ 61.6 µM) | 48.5 (≈ 127 µM)
CCCCN(CCCC)CCCCOc1cc(O)c2c(=O)c(-c3ccc(O)cc3)coc2c1 | > 50 | 1.7 (≈ 3.75 µM) | > 50 | 13.2 (≈ 29.1 µM) | > 50 | > 50 | 3.7 (≈ 8.16 µM)
O=c1c(-c2ccc(O)cc2)coc2cc(OCCCCN3CCOCC3)cc(O)c12 | > 50 | 37.5 (≈ 91.1 µM) | > 50 | > 50 | > 50 | > 50 | 35.5 (≈ 86.3 µM)
NC[C@H]1O[C@H](O[C@H]2[C@H](O)[C@@H](O[C@H]3O[C@H](CO)[C@@H](O)[C@H](N)[C@H]3O)[C@H](N)C[C@@H]2N)[C@H](O)[C@@H](O)[C@@H]1O [KANAMYCIN] | 3.9 (≈ 8.05 µM) | 1 (≈ 2.06 µM) |  | 3.9 (≈ 8.05 µM) |  |  | 1 (≈ 2.06 µM)
CC(=O)N1CCN(c2ccc(OCC3COC(Cn4ccnc4)(c4ccc(Cl)cc4Cl)O3)cc2)CC1 (centres undefined) [KETOCONAZOLE] |  |  | 3.9 (≈ 7.34 µM) |  | 3.9 (≈ 7.34 µM) | 7.8 (≈ 14.7 µM) | 
